Positions count from the first letter of the chain named.
How the values were obtained:
[1] = molecular target: T1, HO2core (human HO2 residues 1–248) (Homo sapiens, UniProt P30519); assay: Fe^3+-heme difference titration with HO2core; format: binding; conditions: read-out: Kd (titrations); 2 μM HO2core; 50 mM Tris pH 8.0, 50 mM KCl, 20 °C, anaerobic; quadratic fit
T1 sequence (P30519 1-248): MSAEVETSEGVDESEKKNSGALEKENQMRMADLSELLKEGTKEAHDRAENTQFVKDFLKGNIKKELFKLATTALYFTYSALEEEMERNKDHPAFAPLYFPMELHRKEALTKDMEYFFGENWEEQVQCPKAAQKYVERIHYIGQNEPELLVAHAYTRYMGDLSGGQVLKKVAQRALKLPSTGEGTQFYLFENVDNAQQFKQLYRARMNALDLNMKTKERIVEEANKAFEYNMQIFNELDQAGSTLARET

[2] = molecular target: T2, HO2tail(C282A)^R (human HO2 residues 213–288, disulfide-reduced) (Homo sapiens, UniProt P30519, C282A); assay: Fe^3+-heme difference titration with HO2tail; format: binding; conditions: read-out: Kd (titrations); 10 μM HO2tail(C282A)^R; 50 mM Tris pH 8.0, 50 mM KCl, 20 °C, anaerobic
T2 sequence (P30519 213-288 C282A): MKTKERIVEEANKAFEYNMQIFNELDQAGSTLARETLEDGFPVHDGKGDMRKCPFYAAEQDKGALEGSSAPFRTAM

[3] = molecular target: T3, HO2tail(C265A)^R (human HO2 residues 213–288, disulfide-reduced) (Homo sapiens, UniProt P30519, C265A); assay: Fe^3+-heme difference titration with HO2tail; format: binding; conditions: read-out: Kd (titrations); 6 μM HO2tail(C265A)^R; 50 mM Tris pH 8.0, 50 mM KCl, 20 °C, anaerobic
T3 sequence (P30519 213-288 C265A): T2 sequence (P30519 213-288 C282A) with C53A, A70C

[4] = molecular target: T4, HO2tail(C282A)^R (Homo sapiens, UniProt P30519, C282A); assay: Fe^3+-heme off rate, apo-H64Y/V68F-myoglobin assay, HO2tail; format: binding; conditions: 2 μM heme-bound protein, 20 μM apo-H64Y/V68F-myoglobin, 20 °C
T4 sequence (P30519 213-288 C282A): T2 sequence (P30519 213-288 C282A)
Summary of the method: (§1)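 Disulfide-reduced (TCEP) heme-loaded protein, freed of unbound heme, at 2 μM was mixed with 20 μM apo-H64Y/V68F-myoglobin in 50 mM Tris pH 8.0, 50 mM KCl. Apomyoglobin was prepared by methyl ethyl ketone extraction, dialysed against Tris pH 7.4 with 150 mM KCl, and quantified at 280 nm. Spectra were recorded over time at 20 °C, following the absorbance rise at 600 from heme scavenging.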

[5] = tested on: HO2tail(C265A)^R; assay: as above; format: binding, human; conditions: 2 μM heme-bound protein, 20 μM apo-H64Y/V68F-myoglobin, 20 °C
Summary of the method: as §1

[6] = tested on: HO2tail^R; assay: Fe^3+-heme off rate, apo-H64Y/V68F-myoglobin assay, HO2tail^R; format: binding, human; conditions: double-exponential, 20 °C
Summary of the method: as §1

[7] = tested on: HO2sol^R (human HO2 residues 1–288, disulfide-reduced); assay: Fe^3+-heme off rate, apo-H64Y/V68F-myoglobin assay, HO2sol^R; format: binding; conditions: double-exponential, 20 °C
Summary of the method: as §1

[8] = molecular target: T5, HO2core (Homo sapiens, UniProt P30519); assay: Fe^3+-heme on rate, anaerobic stopped flow, HO2core; format: binding
T5 sequence (P30519 1-248): T1 sequence (P30519 1-248)
Summary of the method: (§2)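 Apoprotein at various concentrations was mixed with Fe3+-heme in 50 mM Tris pH 8.0, 50 mM KCl by stopped-flow inside an anaerobic chamber, 1 cm path, 20 °C, 406 nm. Each kobs is the mean of 5–7 traces fit to a single exponential. Eq 1 fit of kobs versus apoprotein concentration gave k2/k1 and kcoord, with k′heme ≈ kcoord/(k2/k1). Kd is the myoglobin-assay off rate divided by k′heme.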

[9] = molecular target: T4, HO2tail(C282A)^R; assay: Fe^3+-heme on rate, anaerobic stopped flow, HO2tail; format: binding
Summary of the method: as §2

[10] = molecular target: T6, HO2sol^R (Homo sapiens, UniProt P30519); assay: Fe^3+-heme on rate, anaerobic stopped flow, HO2sol^R; conditions: 406 nm, 20 °C, per observable binding site (two per monomer)
T6 sequence (P30519 1-288): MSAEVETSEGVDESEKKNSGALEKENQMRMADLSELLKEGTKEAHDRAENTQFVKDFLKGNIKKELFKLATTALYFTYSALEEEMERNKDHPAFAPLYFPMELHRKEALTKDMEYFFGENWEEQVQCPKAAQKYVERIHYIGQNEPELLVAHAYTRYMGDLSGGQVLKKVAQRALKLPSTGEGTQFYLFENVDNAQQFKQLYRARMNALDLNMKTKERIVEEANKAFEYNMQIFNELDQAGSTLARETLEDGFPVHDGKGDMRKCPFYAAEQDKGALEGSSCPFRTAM
Summary of the method: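 TCEP-reduced apoprotein at various concentrations was mixed with Fe3+-heme in anaerobic 50 mM Tris pH 8.0, 50 mM KCl by stopped-flow within an anaerobic chamber at 20 °C, monitored at 406 nm. Each kobs is an average of 5–7 traces fit to a single exponential. kobs was plotted against the concentration of observable binding sites and fit to eq 1; k′heme ≈ kcoord/(k2/k1).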

[11] = tested on: HO2tail^R; assay: Pyridine hemochrome assay of bound heme, HO2tail^R; format: binding, human; conditions: after 5-fold excess Fe^3+-heme and removal of unbound heme
Summary of the method: (§3)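 Protein was reduced with a 25-fold molar excess of TCEP for 1 h anaerobically, desalted into anaerobic 50 mM Tris pH 8.0, 50 mM KCl, then incubated 1 h with excess Fe3+-heme (5-fold molar excess in the general method). The heme stock contained 15% DMSO and 0.1 M NaOH, was filtered and quantified at 385 nm. Unbound heme was removed on a desalting column. Bound heme was measured by pyridine hemochrome (Δε556 28.32 mM−1 cm−1).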

[12] = molecular target: T6, HO2sol^R; assay: Pyridine hemochrome assay of bound heme, HO2sol^R; format: binding; conditions: after 5-fold excess Fe^3+-heme and removal of unbound heme
Summary of the method: as §3

[13] = tested on: HO2tail(C265A)^R; assay: Pyridine hemochrome assay of bound heme, HO2tail; format: binding, human; conditions: after excess Fe^3+-heme and removal of unbound heme
Summary of the method: as §3

[14] = molecular target: T4, HO2tail(C282A)^R; assay: Pyridine hemochrome assay of bound heme, HO2tail; format: binding; conditions: after excess Fe^3+-heme and removal of unbound heme
Summary of the method: as §3

[15] = tested on: HO2tail(C265A/C282A)^R; assay: Heme binding to HO2tail; set-up: species or system human; conditions: data not shown
[16] = tested on: HO2 tail at Cys265; assay: Calculated dissociation equilibrium constant, HO2 tail at Cys265; format: binding, human
[17] = tested on: HRI (heme-regulated eukaryotic initiation factor 2α kinase); conditions: cited from earlier work
[18] = fit of eq 1 to kobs vs apoprotein concentration
[19] = read-out: Kd (k-heme/k′heme), calculated from off and on rates

Kd [1]: 14 ± 4 nM
Kd [2]: 90 ± 30 nM
Kd [3]: 900 ± 300 nM
k-heme (off rate) [4]: 0.0023 ± 0.0001 s⁻¹
k′heme (apparent second-order rate constant, kcoord/(k2/k1)) ([8]; 406 nm, 20 °C, anaerobic): 6.4e+06 M⁻¹ s⁻¹
k2/k1 [8, 18]: 14.1 ± 0.3 µM
kcoord [8, 18]: 91 ± 1 s⁻¹
Kd [8, 19]: 0.2 nM
k′heme (apparent second-order rate constant, kcoord/(k2/k1)) ([9]; 406 nm, 20 °C, anaerobic): 7.6e+06 M⁻¹ s⁻¹
k2/k1 [9, 18]: 14 ± 4 µM
kcoord [9, 18]: 110 ± 10 s⁻¹
Kd [9, 19]: 0.3 nM
k′heme (apparent second-order rate constant, kcoord/(k2/k1)) [10]: 6.9e+06 M⁻¹ s⁻¹
hemes bound per monomer of protein [12]: 2.1 ± 0.1 hemes per monomer of protein
heme bound per monomer of protein [14]: 0.8 ± 0.2 heme per monomer of protein
Fe^3+-heme binding (in words) [15]: did not bind
difference in binding affinity between the sites (core His45 vs tail Cys265) ([16]; Fe^3+-heme difference titrations): ~ 6 fold
difference in binding affinity between the sites (core His45 vs tail Cys265) ([16]; kinetic experiments): 2–5 fold
Structure (SMILES): C=CC1=C(C)c2cc3[n-]c(cc4[n-]c(cc5nc(cc1n2)C(C)=C5C=C)c(C)c4CCC(=O)O)c(CCC(=O)O)c3C.[Fe+2] [Fe^3+-heme]
k-heme (off rate) [5]: 0.0055 ± 0.0005 s⁻¹
k-heme (off rate), fast phase ([6]; fast phase, assigned to Cys282): 0.0086 ± 0.003 s⁻¹
k-heme (off rate), slow phase ([6]; slow phase, assigned to Cys265): 0.0023 ± 0.0004 s⁻¹
k-heme (off rate), fast phase ([7]; fast phase, assigned to Cys265): 0.0031 ± 0.0002 s⁻¹
k-heme (off rate), slow phase ([7]; slow phase, assigned to His45 at the core): 0.00054 ± 0.00006 s⁻¹
hemes bound per monomer of protein [11]: 1.4 ± 0.3 hemes per monomer of protein
heme bound per monomer of protein [13]: 0.74 ± 0.03 heme per monomer of protein
off rate [17]: 0.0015 s⁻¹

Reference: article PMC4478078 (Biochemistry, 2015)
